Experimental data: ChEMBL document CHEMBL1926530, “Novel pyrazolo[1,5-a]pyridines as p110α-selective PI3 kinase inhibitors: Exploring the benzenesulfonohydrazide SAR” (Bioorg Med Chem, 2012)
Converted amounts (≈) assume the structure as drawn.

Key:
[1] = Cytotoxicity against human NZOV9 cells harboring PI3K p110alpha Y1021C mutant assessed as inhibition of [3H]thymidine incorporation measured after 5 days; format: functional, cell-based
In short: (§1)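 Early-passage lines grown in α-MEM with insulin, transferrin, selenite and 5% FBS. Wells seeded with 1000 cells; inhibitor in dilution steps up to a maximum of 20. Five days under 5% O₂/5% CO₂/90% N₂, ³H-thymidine added for the last 6 h. Duplicates per dose; fit y = y₀ + ae^−bx; IC50 = 50% reduction in incorporation.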

[2] = target: T1, Phosphatidylinositol 4,5-bisphosphate 3-kinase catalytic subunit delta isoform (Homo sapiens, UniProt O00329); assay: Inhibition of recombinant PI3K p110delta using L-alpha-phosphatidylinositol as substrate and [gamma33P]ATP after 60 mins by thin layer chromatographic technique
T1 sequence (O00329 whole entry): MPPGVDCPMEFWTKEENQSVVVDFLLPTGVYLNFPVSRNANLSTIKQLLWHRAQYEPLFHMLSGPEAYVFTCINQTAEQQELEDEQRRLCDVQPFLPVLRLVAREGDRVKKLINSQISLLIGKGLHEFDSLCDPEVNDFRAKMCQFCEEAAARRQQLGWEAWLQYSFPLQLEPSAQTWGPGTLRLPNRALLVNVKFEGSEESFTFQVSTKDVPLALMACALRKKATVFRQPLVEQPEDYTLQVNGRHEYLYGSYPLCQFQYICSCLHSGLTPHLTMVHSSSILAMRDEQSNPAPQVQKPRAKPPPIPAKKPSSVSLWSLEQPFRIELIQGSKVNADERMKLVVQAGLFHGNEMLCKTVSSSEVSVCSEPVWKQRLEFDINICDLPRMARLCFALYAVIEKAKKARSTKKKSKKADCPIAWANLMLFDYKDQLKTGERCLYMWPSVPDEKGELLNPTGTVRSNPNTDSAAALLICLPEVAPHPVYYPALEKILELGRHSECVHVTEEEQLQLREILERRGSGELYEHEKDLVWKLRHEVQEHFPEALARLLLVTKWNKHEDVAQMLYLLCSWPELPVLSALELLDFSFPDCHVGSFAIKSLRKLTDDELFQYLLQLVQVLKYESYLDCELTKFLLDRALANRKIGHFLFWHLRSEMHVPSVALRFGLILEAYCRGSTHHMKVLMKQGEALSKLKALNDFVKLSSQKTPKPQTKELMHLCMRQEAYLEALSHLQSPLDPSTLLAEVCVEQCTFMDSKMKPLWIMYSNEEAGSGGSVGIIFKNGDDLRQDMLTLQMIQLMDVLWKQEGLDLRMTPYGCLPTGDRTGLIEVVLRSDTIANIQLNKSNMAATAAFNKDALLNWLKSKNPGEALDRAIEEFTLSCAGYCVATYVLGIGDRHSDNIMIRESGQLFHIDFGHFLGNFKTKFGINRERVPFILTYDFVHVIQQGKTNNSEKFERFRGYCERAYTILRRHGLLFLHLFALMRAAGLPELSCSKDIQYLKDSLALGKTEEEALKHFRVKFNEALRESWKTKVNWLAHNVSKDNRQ
In short: (§2)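 In-house recombinant enzyme (0.1 µg) with L-α-phosphatidylinositol in 40 mM Tris-HCl pH 7.4, 200 mM NaCl, 1 mM EDTA; DMSO 1% final. Started with 5 mM MgCl₂, 100 µM ATP plus [γ-³³P]ATP; 1 h at room temperature, stopped with 1 M HCl. Lipids extracted, separated by TLC, phosphorimaged. Nine inhibitor concentrations; two experiments, IC50 averaged.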

[3] = target: Phosphatidylinositol 4,5-bisphosphate 3-kinase catalytic subunit beta isoform (Homo sapiens, UniProt P42338); assay: Inhibition of recombinant PI3K p110beta using L-alpha-phosphatidylinositol as substrate and [gamma33P]ATP after 60 mins by thin layer chromatographic technique; in short: as §2
Phosphatidylinositol 4,5-bisphosphate 3-kinase catalytic subunit beta isoform, sequence (P42338 whole entry, canonical isoform): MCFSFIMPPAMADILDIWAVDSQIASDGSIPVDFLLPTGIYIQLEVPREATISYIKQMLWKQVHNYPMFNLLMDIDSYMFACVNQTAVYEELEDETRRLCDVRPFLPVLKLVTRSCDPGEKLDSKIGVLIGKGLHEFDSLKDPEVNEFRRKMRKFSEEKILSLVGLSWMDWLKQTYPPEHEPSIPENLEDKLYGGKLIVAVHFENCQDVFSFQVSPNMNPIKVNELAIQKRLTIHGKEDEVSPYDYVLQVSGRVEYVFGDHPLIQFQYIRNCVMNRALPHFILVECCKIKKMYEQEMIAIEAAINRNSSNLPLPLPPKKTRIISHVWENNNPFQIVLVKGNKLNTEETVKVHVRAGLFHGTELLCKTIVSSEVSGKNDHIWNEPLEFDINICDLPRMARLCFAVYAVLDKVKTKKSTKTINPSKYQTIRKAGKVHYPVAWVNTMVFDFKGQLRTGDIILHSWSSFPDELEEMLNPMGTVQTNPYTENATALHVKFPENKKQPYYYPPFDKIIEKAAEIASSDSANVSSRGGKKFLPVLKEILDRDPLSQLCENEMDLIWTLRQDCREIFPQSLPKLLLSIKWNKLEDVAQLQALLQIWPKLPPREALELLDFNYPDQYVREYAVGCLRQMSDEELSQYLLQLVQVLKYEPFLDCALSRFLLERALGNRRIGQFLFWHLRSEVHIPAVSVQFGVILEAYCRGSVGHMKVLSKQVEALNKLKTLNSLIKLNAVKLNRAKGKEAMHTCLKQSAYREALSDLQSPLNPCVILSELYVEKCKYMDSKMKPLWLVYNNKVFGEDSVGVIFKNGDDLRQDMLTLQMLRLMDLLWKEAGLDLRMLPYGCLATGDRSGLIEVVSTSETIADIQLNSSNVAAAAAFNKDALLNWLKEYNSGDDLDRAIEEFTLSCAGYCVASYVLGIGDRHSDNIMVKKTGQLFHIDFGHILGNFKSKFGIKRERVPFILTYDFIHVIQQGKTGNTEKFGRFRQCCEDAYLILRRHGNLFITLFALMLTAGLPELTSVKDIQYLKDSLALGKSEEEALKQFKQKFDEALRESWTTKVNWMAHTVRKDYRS

[4] = target: Phosphatidylinositol 4,5-bisphosphate 3-kinase catalytic subunit alpha isoform (Homo sapiens, UniProt P42336); assay: Inhibition of recombinant PI3K p110alpha using L-alpha-phosphatidylinositol as substrate and [gamma33P]ATP after 60 mins by thin layer chromatographic technique; in short: as §2
Phosphatidylinositol 4,5-bisphosphate 3-kinase catalytic subunit alpha isoform, sequence (P42336 whole entry, canonical isoform): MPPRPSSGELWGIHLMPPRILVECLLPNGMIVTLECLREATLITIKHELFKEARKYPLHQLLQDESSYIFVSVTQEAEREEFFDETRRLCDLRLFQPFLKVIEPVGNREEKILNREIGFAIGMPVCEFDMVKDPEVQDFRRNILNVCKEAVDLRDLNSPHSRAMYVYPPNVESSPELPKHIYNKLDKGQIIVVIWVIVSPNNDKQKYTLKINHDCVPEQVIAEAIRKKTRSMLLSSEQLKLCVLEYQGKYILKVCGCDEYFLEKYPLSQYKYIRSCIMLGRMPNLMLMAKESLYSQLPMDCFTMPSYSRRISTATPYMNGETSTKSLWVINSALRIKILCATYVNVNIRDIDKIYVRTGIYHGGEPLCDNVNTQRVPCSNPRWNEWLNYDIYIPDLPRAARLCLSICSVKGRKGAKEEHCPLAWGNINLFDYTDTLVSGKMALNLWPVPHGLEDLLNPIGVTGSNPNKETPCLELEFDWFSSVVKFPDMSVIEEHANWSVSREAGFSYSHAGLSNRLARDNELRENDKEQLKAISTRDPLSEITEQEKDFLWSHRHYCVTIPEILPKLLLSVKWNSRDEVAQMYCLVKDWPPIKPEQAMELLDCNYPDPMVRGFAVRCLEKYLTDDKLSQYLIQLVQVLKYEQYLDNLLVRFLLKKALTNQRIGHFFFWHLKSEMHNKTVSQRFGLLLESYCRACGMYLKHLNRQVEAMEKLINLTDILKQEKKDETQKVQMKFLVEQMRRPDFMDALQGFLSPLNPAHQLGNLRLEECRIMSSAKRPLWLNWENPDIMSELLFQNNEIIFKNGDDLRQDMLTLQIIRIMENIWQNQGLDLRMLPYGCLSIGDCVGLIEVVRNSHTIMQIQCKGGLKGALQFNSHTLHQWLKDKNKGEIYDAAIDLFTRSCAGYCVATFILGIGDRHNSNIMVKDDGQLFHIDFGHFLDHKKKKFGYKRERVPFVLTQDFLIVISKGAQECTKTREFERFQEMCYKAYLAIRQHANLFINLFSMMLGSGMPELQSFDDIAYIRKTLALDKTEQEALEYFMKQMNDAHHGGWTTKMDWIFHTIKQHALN

[5] = Cytotoxicity against human NZB5 cells assessed as inhibition of [3H]thymidine incorporation measured after 5 days; format: functional, cell-based; in short: as §1
HCT-116 = assay: Antitumor activity against human HCT116 cells xenografted in Rag1 knockout mouse assessed as tumor growth delay at 20 mg/kg, ip QD measured on day 10 relative to untreated control; format: functional; details: route intraperitoneal
In short: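 Male Rag1−/− mice (age-matched, SPF) inoculated s.c. with 5 × 10⁶ HCT-116 cells in PBS. Dosing started at ~150 mm³ tumours: q.d. i.p. in 7.5% DMSO, 42.5% PEG-400, 20% 2-hydroxypropyl-β-cyclodextrin, 30% water; controls received vehicle. Volume = (L × w²) × π/6, measured three times weekly; bodyweight daily. Treatment stopped if mean weight loss >15%; 1-way ANOVA with Holm–Sidak.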

[6] = Aqueous solubility of the compound; format: physicochemical; details: water
In short: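 Solid mixed with water to make 2 mM, sonicated 15 min, centrifuged 13000 rpm for 6 min. Clear supernatant diluted 2-fold with water, recentrifuged and injected on HPLC. Peak area compared with a DMSO standard solution of the compound, correcting for dilution and injection volume.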

| Compound | IC50 [1] [nM] | IC50 [2] [nM] | IC50 [3] [nM] | IC50 [4] [nM] | IC50 [5] [nM] | Activity (HCT-116) [%] | solubility [6] [µg/mL] |
| --- | --- | --- | --- | --- | --- | --- | --- |
| Cc1ccc(Br)cc1S(=O)(=O)N(C)/N=C/c1cnn2ccc(C#N)cc12 | 570 | 180 | 620 | 13 | 700 |  |  |
| Cc1ccc([N+](=O)[O-])cc1S(=O)(=O)N(C)/N=C/c1cnn2ccc(C#N)cc12 | 1400 |  |  |  |  | 21.2 | 0.1 (≈ 0.251 µM) |
| CC(C)c1ccc([N+](=O)[O-])cc1S(=O)(=O)N(C)/N=C/c1cnn2ccc(C#N)cc12 | 260 | 39 | 300 | 1.8 | 180 |  |  |
| CN(/N=C/c1cnn2ccc(C#N)cc12)S(=O)(=O)c1cc([N+](=O)[O-])ccc1Cl | 350 | 24 | 64 | 0.5 | 880 |  |  |
| Cc1cc([N+](=O)[O-])ccc1S(=O)(=O)N(C)/N=C/c1cnn2ccc(C#N)cc12 | > 20000 | > 1000 | > 1000 | 65 | > 20000 |  |  |
| Cc1cccc([N+](=O)[O-])c1S(=O)(=O)N(C)/N=C/c1cnn2ccc(C#N)cc12 | 7600 | 100 | 340 | 14 | 3700 |  |  |
| CCc1ccc([N+](=O)[O-])cc1S(=O)(=O)N(C)/N=C/c1cnn2ccc(C#N)cc12 | 80 | 13 | 280 | 1.5 | 170 |  |  |
| CN(/N=C/c1cnn2ccc(C#N)cc12)S(=O)(=O)c1cccc([N+](=O)[O-])c1 | 690 | 410 | 1200 | 36 | 380 |  |  |
| Cc1ccccc1S(=O)(=O)N(C)/N=C/c1cnn2ccc(C#N)cc12 | 12000 | 2000 | > 1000 | 700 | > 20000 |  |  |
| Cc1ccc(Cl)cc1S(=O)(=O)N(C)/N=C/c1cnn2ccc(C#N)cc12 | 540 | 230 | 360 | 13 | 670 |  |  |
| Cc1ccc(C(=O)O)cc1S(=O)(=O)N(C)/N=C/c1cnn2ccc(C#N)cc12 | > 20000 | > 1000 | > 1000 | > 1000 | > 20000 |  |  |
| Cc1c([N+](=O)[O-])cccc1S(=O)(=O)N(C)/N=C/c1cnn2ccc(C#N)cc12 | > 20000 | > 1000 | > 1000 | > 1000 | > 20000 |  |  |
| CC(=O)Nc1ccc(C)c(S(=O)(=O)N(C)/N=C/c2cnn3ccc(C#N)cc23)c1 | > 20000 | > 1000 | > 1000 | > 1000 | > 20000 |  |  |
| Cc1ccc(N)cc1S(=O)(=O)N(C)/N=C/c1cnn2ccc(C#N)cc12 |  | > 1000 | > 1000 | > 1000 |  |  |  |
| Cc1ccc([N+](=O)[O-])cc1S(=O)(=O)N(Cc1ccccc1)/N=C/c1cnn2ccc(C#N)cc12 | 2500 | 32 | > 1000 | 27 |  |  |  |
| CN(C)c1ccc([N+](=O)[O-])cc1S(=O)(=O)N(C)/N=C/c1cnn2ccc(C#N)cc12 | 100 | 24 | 44 | 2.2 | 40 |  | 0.5 (≈ 1.17 µM) |
| COC(=O)c1ccc(C)c(S(=O)(=O)N(C)/N=C/c2cnn3ccc(C#N)cc23)c1 | 1900 | 400 | > 1000 | 990 | 2400 |  |  |

| Compound | IC50 [1] [nM] | IC50 [2] [nM] | IC50 [3] [nM] | IC50 [4] [nM] | IC50 [5] [nM] | Activity (HCT-116) [%] | solubility [6] [µg/mL] |
| --- | --- | --- | --- | --- | --- | --- | --- |
| Cc1ccc(S(C)(=O)=O)cc1S(=O)(=O)N(C)/N=C/c1cnn2ccc(C#N)cc12 | 620 | 200 | 830 | 350 | 500 |  |  |
| Cc1ccc([N+](=O)[O-])cc1S(=O)(=O)N(CCN(C)C)/N=C/c1cnn2ccc(C#N)cc12 | 390 | 180 | 490 | 77 | 360 |  |  |
| Cc1ccc(F)cc1S(=O)(=O)N(C)/N=C/c1cnn2ccc(C#N)cc12 | 14000 | 310 | 550 | 55 | > 20000 |  |  |
| Cc1ccc(C(F)(F)F)cc1S(=O)(=O)N(C)/N=C/c1cnn2ccc(C#N)cc12 | 1300 | 35 | 60 | 21 | 980 |  |  |
| CCN(CC)CCN(/N=C/c1cnn2ccc(C#N)cc12)S(=O)(=O)c1cc([N+](=O)[O-])ccc1C | 1700 | 110 | > 1000 | 82 | 3500 |  |  |
| CN(/N=C/c1cnn2ccc(C#N)cc12)S(=O)(=O)c1cc([N+](=O)[O-])ccc1F | 400 | 120 | 44 | 4.7 | 480 |  |  |
| Cc1ccc([N+](=O)[O-])cc1S(=O)(=O)N(CCN1CCOCC1)/N=C/c1cnn2ccc(C#N)cc12 | 540 | 10 | 230 | 4.5 | 500 |  |  |
| Cc1ccc([N+](=O)[O-])cc1S(=O)(=O)N(CCN1CCCCC1)/N=C/c1cnn2ccc(C#N)cc12 | 490 | 89 | > 1000 | 140 | 1100 |  |  |
| Cc1ccc(C#N)cc1S(=O)(=O)N(C)/N=C/c1cnn2ccc(C#N)cc12 | 210 | 59 | 130 | 2.4 | 280 |  |  |
| COc1ccc([N+](=O)[O-])cc1S(=O)(=O)N(C)/N=C/c1cnn2ccc(C#N)cc12 | 50 | 22 | 63 | 0.8 | 90 |  | 0.2 (≈ 0.483 µM) |
| Cc1ccc([N+](=O)[O-])cc1CN(C)/N=C/c1cnn2ccc(C#N)cc12 | 1900 | 37 | 79 | 40 | 1700 |  |  |
| Cc1ccc(C)c(S(=O)(=O)N(C)/N=C/c2cnn3ccc(C#N)cc23)c1 | 880 | > 1000 | > 1000 | 100 | 2100 |  |  |
| Cc1ccc(NC(=O)C(F)(F)F)cc1S(=O)(=O)N(C)/N=C/c1cnn2ccc(C#N)cc12 | 9100 | > 1000 | > 1000 | > 1000 | 2300 |  |  |
| CCN(/N=C/c1cnn2ccc(C#N)cc12)S(=O)(=O)c1cc([N+](=O)[O-])ccc1C | 90 | 9.3 | 62 | 0.5 | 30 |  | 0.2 (≈ 0.485 µM) |
| CN(/N=C/c1cnn2ccc(C#N)cc12)C(=O)c1cccc([N+](=O)[O-])c1 | 6000 | 16 | 67 | 11 | 1800 |  |  |
| Cc1ccc([N+](=O)[O-])cc1C(=O)N(C)/N=C/c1cnn2ccc(C#N)cc12 | > 20000 | 8.6 | 68 | 17 | > 20000 |  |  |
